Experiments:
HepG2 [1] = test: Anticancer activity against human HepG2 cells assessed as cell survival after 48 hrs by MTT assay; format: functional, cell-based; settings: HepG2, 48 h
Summary of the method: (§1)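 MTT colorimetric assay. MTT was added (4 h, 37 °C), followed by DMSO, and absorbance was read at 570 nm. IC50 is the concentration giving 50% cell survival. Values are the mean ± SD of three independent experiments in triplicate.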

MGC-803 [2] = test: Anticancer activity against human MGC803 cells assessed as cell survival after 48 hrs by MTT assay; format: functional, cell-based; settings: MGC-803, 48 h; summary of the method: as §1
[3] = Octanol-water partition coefficient, log P of the compound by shake-flask method; format: physicochemical
Summary of the method: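 Shake-flask method: the solute was dissolved in octanol and water and its concentration in each phase was measured by HPLC. Log P is the logarithm of the octanol/aqueous concentration ratio.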

[4] = Anticancer activity against human SGC7901 cells assessed as cell survival after 48 hrs by MTT assay; format: functional, cell-based; settings: SGC-7901, 48 h; summary of the method: as §1
[5] = Anticancer activity against human SMMC7721 cells assessed as cell survival after 48 hrs by MTT assay; format: functional, cell-based; settings: SMMC-7721, 48 h; summary of the method: as §1
[6] = target: Telomerase reverse transcriptase (Homo sapiens, UniProt O14746); test: Inhibition of telomerase in human MGC803 cell extracts after 24 hrs by TRAP-PCR-ELISA; parameters: species or system MGC-803
Chain of Telomerase reverse transcriptase (O14746 whole entry): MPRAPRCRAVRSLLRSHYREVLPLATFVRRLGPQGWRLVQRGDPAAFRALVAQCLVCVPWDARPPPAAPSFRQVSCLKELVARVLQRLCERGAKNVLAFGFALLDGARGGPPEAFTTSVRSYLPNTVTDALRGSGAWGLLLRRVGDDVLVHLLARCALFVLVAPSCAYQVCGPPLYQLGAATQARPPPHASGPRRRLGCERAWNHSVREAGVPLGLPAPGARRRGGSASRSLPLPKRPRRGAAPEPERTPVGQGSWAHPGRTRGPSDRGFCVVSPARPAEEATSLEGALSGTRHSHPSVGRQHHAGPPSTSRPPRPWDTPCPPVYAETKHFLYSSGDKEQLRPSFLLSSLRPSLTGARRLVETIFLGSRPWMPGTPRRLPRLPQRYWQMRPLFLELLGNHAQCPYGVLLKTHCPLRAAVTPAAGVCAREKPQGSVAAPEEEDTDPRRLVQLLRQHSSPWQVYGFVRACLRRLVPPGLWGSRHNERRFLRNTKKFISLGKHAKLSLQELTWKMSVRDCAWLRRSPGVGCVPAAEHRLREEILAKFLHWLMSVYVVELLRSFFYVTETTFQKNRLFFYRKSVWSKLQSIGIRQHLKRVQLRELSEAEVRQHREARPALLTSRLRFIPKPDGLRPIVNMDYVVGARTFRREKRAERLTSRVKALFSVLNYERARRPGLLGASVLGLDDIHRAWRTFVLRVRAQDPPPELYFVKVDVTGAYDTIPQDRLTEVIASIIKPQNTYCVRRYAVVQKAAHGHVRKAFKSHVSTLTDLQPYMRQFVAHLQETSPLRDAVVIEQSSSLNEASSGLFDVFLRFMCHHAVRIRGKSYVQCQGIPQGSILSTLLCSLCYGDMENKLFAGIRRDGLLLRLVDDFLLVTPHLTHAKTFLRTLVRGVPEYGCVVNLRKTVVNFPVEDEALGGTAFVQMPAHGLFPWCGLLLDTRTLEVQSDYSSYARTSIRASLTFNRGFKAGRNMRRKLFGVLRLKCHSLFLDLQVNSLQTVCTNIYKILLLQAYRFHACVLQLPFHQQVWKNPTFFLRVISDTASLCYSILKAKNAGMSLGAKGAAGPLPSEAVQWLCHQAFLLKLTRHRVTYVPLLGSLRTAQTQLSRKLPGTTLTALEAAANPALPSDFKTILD
Summary of the method: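 MGC-803 cells were grown in DMEM with 10% FBS, streptomycin and penicillin at 37 °C, 5% CO2, and 5 × 10^4 cells were seeded and allowed to adhere. Cells were exposed to staurosporine and test agents (60 to 0.0821 […] series) for 24 h, then scraped, washed, lysed in RIPA buffer on ice for 30 min, and spun at 12,000 g for 20 min at 4 °C. Extract (2 µL) was run in a TRAP-PCR-ELISA with anti-DIG peroxidase detection and read at 490 nm. Values are mean ± SD.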

SMMC-7721 [7] = test: Induction of apoptosis in human SMMC7721 cells assessed […] cells at 0.5 uM after 48 hrs by annexin V/PI staining based flow cytometry (reference value: 0.434%); format: functional; settings: SMMC-7721, 48 h, read-out: Activity
SMMC-7721 [8] = test: Induction of apoptosis in human SMMC7721 cells assessed as normal cells at 0.5 uM after 48 hrs by annexin V/PI staining based flow cytometry (reference value: 98%); format: functional
HepG2 [9] = test: Ratio of celastrol IC50 to compound IC50 for human HepG2 cells assessed as cell survival after 48 hrs by MTT assay; format: functional
MGC-803 [10] = test: Ratio of celastrol IC50 to compound IC50 for human MGC803 cells assessed as cell survival after 48 hrs by MTT assay; format: functional
SMMC-7721 [11] = test: Induction of apoptosis in human SMMC7721 cells assessed as necrotic cells at 0.5 uM after 48 hrs by annexin V/PI staining based flow cytometry (reference value: 0%); format: functional
SMMC-7721 [12] = test: Induction of apoptosis in human SMMC7721 cells assessed as non-viable cells at 0.5 uM after 48 hrs by annexin V/PI staining based flow cytometry (reference value: 1.56%); format: functional

Row | Structure (SMILES) | IC50 (HepG2 [1]) [µM] | IC50 (MGC-803 [2]) [µM] | logP [3] | IC50 [4] [µM] | IC50 [5] [µM] | IC50 [6] [µM] | viability at 0.5 µM (SMMC-7721 [7]) [%] | Activity (SMMC-7721 [8]) [%] | Ratio IC50 (HepG2 [9]) | Ratio IC50 (MGC-803 [10]) | Activity (SMMC-7721 [11]) [%] | Activity (SMMC-7721 [12]) [%]
1 | CC1=C(O)C(=O)C=C2C1=CC=C1[C@@]2(C)CC[C@@]2(C)[C@@H]3C[C@](C)(C(=O)N4CCN(CCN5CCOCC5)CC4)CC[C@]3(C)CC[C@]12C | 16.4 | 13.4 | 3.5 | 8.1 | 12.3 | 15.2 | – | – | – | – | – | –
2 | CNC(=O)[C@]1(C)CC[C@]2(C)CC[C@]3(C)C4=CC=C5C(=CC(=O)C(O)=C5C)[C@]4(C)CC[C@@]3(C)[C@@H]2C1 | 10.6 | 24.1 | 3.96 | 9.38 | 7.62 | 15.1 | – | – | – | – | – | –
3 | CC1=C(O)C(=O)C=C2C1=CC=C1[C@@]2(C)CC[C@@]2(C)[C@@H]3C[C@](C)(C(=O)O)CC[C@]3(C)CC[C@]12C [CELASTROL] | 4.01 | 1.55 | 4.38 | 0.15 | 0.58 | 0.78 | – | – | – | – | – | –
4 | CC1=C(O)C(=O)C=C2C1=CC=C1[C@@]2(C)CC[C@@]2(C)[C@@H]3C[C@](C)(C(=O)NCCO)CC[C@]3(C)CC[C@]12C | 0.61 | 0.39 | 3.44 | 0.16 | 0.3 | 0.11 | 13.2 | 37.6 | 6.6 | 4 | 1.24 | 48
5 | CCOC(=O)[C@]1(C)CC[C@]2(C)CC[C@]3(C)C4=CC=C5C(=CC(=O)C(O)=C5C)[C@]4(C)CC[C@@]3(C)[C@@H]2C1 | 15.2 | 12 | 4.98 | 11.5 | 9.28 | 18.6 | – | – | – | – | – | –
6 | CC1=C(O)C(=O)C=C2C1=CC=C1[C@@]2(C)CC[C@@]2(C)[C@@H]3C[C@](C)(C(=O)N4CCN(CCN(C)C)CC4)CC[C@]3(C)CC[C@]12C | 5.21 | 1 | 3.95 | 1.33 | 2.58 | 1.41 | – | – | – | – | – | –
7 | COc1cccc2c1C(=O)c1c(O)c3c(c(O)c1C2=O)C[C@@](O)(C(=O)CO)C[C@@H]3O[C@H]1C[C@H](N)[C@H](O)[C@H](C)O1 [DOXORUBICIN] | 0.87 | 1.19 | – | 1.45 | 1.22 | – | – | – | – | – | – | –
8 | CC1=C(O)C(=O)C=C2C1=CC=C1[C@@]2(C)CC[C@@]2(C)[C@@H]3C[C@](C)(C(=O)NCC(C)O)CC[C@]3(C)CC[C@]12C (stereo partly specified) | 0.28 | 1.22 | 3.49 | 0.1 | 0.61 | 0.34 | – | – | 14.3 | 1.3 | – | –
9 | CCCCNC(=O)[C@]1(C)CC[C@]2(C)CC[C@]3(C)C4=CC=C5C(=CC(=O)C(O)=C5C)[C@]4(C)CC[C@@]3(C)[C@@H]2C1 | 3.07 | 3.55 | – | 4.9 | 6.88 | – | – | – | – | – | – | –
10 | C/C(=C\C(=O)Nc1ccccc1C(=O)O)c1ccc2ccccc2c1 | – | – | – | – | – | 0.41 | – | – | – | – | – | –
11 | O=c1[nH]cc(F)c(=O)[nH]1 [FLUOROURACIL] | 5.86 | 3.58 | – | 6.12 | 4.87 | – | – | – | – | – | – | –
12 | CC1=C(O)C(=O)C=C2C1=CC=C1[C@@]2(C)CC[C@@]2(C)[C@@H]3C[C@](C)(C(=O)N4CCN(CCO)CC4)CC[C@]3(C)CC[C@]12C | 8.7 | 10.3 | 3.44 | 3.81 | 1.84 | 2.01 | – | – | – | – | – | –
13 | CC1=C(O)C(=O)C=C2C1=CC=C1[C@@]2(C)CC[C@@]2(C)[C@@H]3C[C@](C)(C(=O)N(C)C)CC[C@]3(C)CC[C@]12C | 11.2 | 6.3 | 4.2 | 10.5 | 20 | 21 | – | – | – | – | – | –
14 | CC1=C(O)C(=O)C=C2C1=CC=C1[C@@]2(C)CC[C@@]2(C)[C@@H]3C[C@](C)(C(=O)N4CCOCC4)CC[C@]3(C)CC[C@]12C | 22.7 | 30.7 | 3.8 | 8.74 | 10.7 | 8.01 | – | – | – | – | – | –
